Bioassay records: PubChem, several laboratories
Hits are enriched below; roughly 4% of the tested compounds scored in any of these assays.
UPR XBP1 act: activators of adaptive arm of unfolded protein response (XBP1); actives 0.33% (n = 330,000); CHO-XBP1 luciferase reporter, IRE1-XBP1 UPR activation, luminescence; percent of tunicamycin response, DMSO as zero; activation, % at 20 µM;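 active means versus positive control, 20 µM dose yields 30% or more activation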;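 further: 100% = tunicamycin at 10 µg/mL and 0% = DMSO only wells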
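Material: CHO cell line with stable XBP1 luciferase reporter; schedule: 16-18 h cell attachment at 37 °C, then 6 h compound exposure; signal: glow luminescence from Steady-Glo reagent; medium: serum-containing F12 medium, 10% FBS; benchmarks: tunicamycin 10 µg/mL and vehicle-only wells; read-out: percent activation relative to tunicamycin reference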
Mdm2 MdmX PPI: inhibitors of human Mdm2/MdmX interaction | SaOS-2 split-luciferase Mdm2/MdmX complementation, luminescence | inhibition, % at 8 µM | actives 3% (n = 330,000) | AID 485346;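 active means inhibition of at least 50% at 8 µM in the primary screen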
UPR CHOP act: activators of apoptotic arm of unfolded protein response (CHOP); CHO-CHOP luciferase reporter, UPR activation, luminescence; percent of tunicamycin response over DMSO baseline; activation, % at 10 µM; actives 0.34% (n = 330,000);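 active means at 10 µM dose, activation of 40% or more, normalized to positive control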;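 further: 100% = tunicamycin at 10 µg/mL and 0% = DMSO alone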
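measured by = luciferase luminescence | assay system = CHO-CHOP cells, stable luciferase reporter of PERK-eIF2a-CHOP signalling | amount = 500 reporter cells seeded per well | timing = 6 h compound exposure at 37 °C after overnight seeding | controls = positive tunicamycin 10 µg/mL, negative DMSO alone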
Exocytosis inh: blocks lytic granule exocytosis | TALL-104 LAMP-1 surface exposure, flow cytometry; cells stimulated with thapsigargin and PMA | inhibition, % at 10 µM | actives 0.66% (n = 360,000);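 active means inhibition above about 55%, limit read from the data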
ABHD5 PLIN5 PPI: inhibitors of human ABHD5-perilipin-5 interaction; AID 602281; Split G. princeps luciferase complementation, luminescence, 4 h; actives 0.78% (n = 360,000); inhibition, % at 4 µM; Q00G26+Q8WTS1;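 active means inhibition above the mean inhibition across every tested compound plus 3 SD, cut at about 22% in these data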;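 further: 0% = DMSO only wells and the 100% control is not disclosed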
ABHD5-PLIN5 conf: confirmation of human ABHD5-PLIN5 interaction inhibitors; shares compounds with ABHD5 PLIN5 PPI; biochemical ABHD5-PLIN5 interaction, luminescence; inhibition, % at 4 µM; actives 67% (n = 2,200); in the data active means inhibition above about 23%;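 further: 0% = DMSO vehicle wells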
HNF4 split-luc: counter-screen for ABHD5-PLIN5 inhibitors: HNF4 split-luciferase; shares compounds with ABHD5 PLIN5 PPI; HNF4 dimerization, luminescence, biochemical; inhibition, % at 4 µM; actives 77% (n = 2,200);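 active means mean inhibition across replicate wells exceeding the computed hit threshold, cut at about 13% in these data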;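 further: light from luciferase halves that rejoin when HNF4 fusion proteins dimerize; 0% = DMSO only wells and the 100% control is not given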
* = called active by the depositor.

Results for CC1Sc2ccc(S(=O)(=O)CCC(=O)NC3CCCCCC3)cc2NC1=O (configuration not stated) ?
UPR XBP1 act: -2; Mdm2 MdmX PPI: 15; UPR CHOP act: 2; Exocytosis inh: -8; ABHD5 PLIN5 PPI: -2

What do the screens show for `CN1CCC(=NNC(=O)CN(c2cccc([N+](=O)[O-])c2)S(=O)(=O)c2ccccc2)CC1`?
UPR XBP1 act: -2; Mdm2 MdmX PPI: 8; UPR CHOP act: 1; Exocytosis inh: 0; ABHD5 PLIN5 PPI: -2

Results for O=C(O)CCc1ccc(-c2ccccc2)o1 ?
UPR XBP1 act: -1; Mdm2 MdmX PPI: 6; UPR CHOP act: -2; Exocytosis inh: 2; ABHD5 PLIN5 PPI: 38*; ABHD5-PLIN5 conf: 24*; HNF4 split-luc: 48*

How did CC(=O)C(C(C)=O)C1(O)C(=O)c2ccccc2C1=O do in these assays?
UPR XBP1 act: -2; Mdm2 MdmX PPI: 12; UPR CHOP act: 1; Exocytosis inh: -1; ABHD5 PLIN5 PPI: 41*; ABHD5-PLIN5 conf: 4; HNF4 split-luc: 11

What do the screens show for `CCOC(=O)/C(C#N)=C\c1cccnc1`?
UPR XBP1 act: -2; Mdm2 MdmX PPI: 5; UPR CHOP act: -1; Exocytosis inh: 9; ABHD5 PLIN5 PPI: -2

Results for O=C(/C=C/c1ccc([N+](=O)[O-])cc1)c1cccnc1 ?
UPR XBP1 act: 2; Mdm2 MdmX PPI: 32; UPR CHOP act: 1; Exocytosis inh: 0; ABHD5 PLIN5 PPI: 30*; ABHD5-PLIN5 conf: 83*; HNF4 split-luc: 93*

What do the screens show for `Cc1ccc(CC(CC(=O)Nc2cccc(C(F)(F)F)c2)C(=O)O)cc1` (configuration not stated)?
UPR XBP1 act: 0; Mdm2 MdmX PPI: -12; UPR CHOP act: -2; Exocytosis inh: 0; ABHD5 PLIN5 PPI: -1

What do the screens show for `COc1ccc(NC(=O)c2cc3ccccc3cc2O)cc1`?
UPR XBP1 act: 0; Mdm2 MdmX PPI: -57; UPR CHOP act: 8; Exocytosis inh: 2; ABHD5 PLIN5 PPI: 48*; ABHD5-PLIN5 conf: 53*; HNF4 split-luc: 22*

How did CCOc1ccc(OCCC(=O)N(CCCOC)c2c(N)n(Cc3ccccc3)c(=O)[nH]c2=O)cc1 do in these assays?
UPR XBP1 act: -3; Mdm2 MdmX PPI: -1; UPR CHOP act: 1; Exocytosis inh: 2; ABHD5 PLIN5 PPI: -4

Results for O=C(c1ccccc1)C(CN1CCCCC1)c1ccccc1 (configuration not stated) ?
Exocytosis inh: 2; ABHD5 PLIN5 PPI: 29*; ABHD5-PLIN5 conf: 21; HNF4 split-luc: 95*

Results for COCCn1c(=N)c(C(=O)NCc2ccco2)cc2c(=O)n3ccccc3nc21 ?
UPR XBP1 act: -1; Mdm2 MdmX PPI: 8; UPR CHOP act: -2; Exocytosis inh: 1; ABHD5 PLIN5 PPI: 25*; ABHD5-PLIN5 conf: 7; HNF4 split-luc: 33*

How did COc1cc(/C=C2/CCCC(C(=O)C(F)(F)F)=C2O)ccc1O do in these assays?
UPR XBP1 act: -1; Mdm2 MdmX PPI: 7; UPR CHOP act: 0; Exocytosis inh: -3; ABHD5 PLIN5 PPI: 3

What do the screens show for `CC1(c2ccc([N+](=O)[O-])cc2)Nc2ccccc2S1` (configuration not stated)?
UPR XBP1 act: -1; Mdm2 MdmX PPI: -6; UPR CHOP act: 5; Exocytosis inh: 2; ABHD5 PLIN5 PPI: 35*; ABHD5-PLIN5 conf: -5; HNF4 split-luc: -9

How did Cn1c(=O)[nH]c(=O)c2c1nc(Br)n2CCSc1ncccn1 do in these assays?
UPR XBP1 act: -3; Mdm2 MdmX PPI: 2; UPR CHOP act: 1; Exocytosis inh: -2; ABHD5 PLIN5 PPI: -10

How did CC(C)OC(=O)n1c(=S)oc2ccccc21 do in these assays?
UPR XBP1 act: -4; Mdm2 MdmX PPI: 0; UPR CHOP act: -2; Exocytosis inh: -5; ABHD5 PLIN5 PPI: -7

How did Cc1ccc(C)c(NC(=O)C2CC(Cl)=CCC2C(=O)O)c1 (configuration not stated) do in these assays?
UPR XBP1 act: 0; Mdm2 MdmX PPI: -7; UPR CHOP act: 2; Exocytosis inh: -3; ABHD5 PLIN5 PPI: 7
